Reference: ChEMBL document CHEMBL3864121, “Development of ebsulfur analogues as potent antibacterials against methicillin-resistant Staphylococcus aureus” (Bioorg Med Chem, 2016)
In brackets after ≈: the same amount, converted by molar mass.

Experiments:
Format in all cases: functional
[1] = test system: Enterococcus; test: Antibacterial activity against Vancomycin-resistant Enterococcus measured after overnight incubation by broth double-dilution method
How it was run: (§1)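 MIC by broth double-dilution in liquid Mueller-Hinton medium. Values are reported in µg/mL.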

[2] = test system: Staphylococcus aureus; test: Antibacterial activity against methicillin-resistant Staphylococcus aureus S17 measured after overnight incubation by broth double-dilution method; how it was run: as §1
[3] = test system: Staphylococcus aureus; test: Antibacterial activity against methicillin-resistant Staphylococcus aureus G6 measured after overnight incubation by broth double-dilution method; how it was run: as §1
[4] = test system: Staphylococcus aureus; test: Antibacterial activity against methicillin-resistant Staphylococcus aureus C1 measured after overnight incubation by broth double-dilution method; how it was run: as §1
[5] = test system: Staphylococcus aureus; test: Antibacterial activity against methicillin-resistant Staphylococcus aureus NRS77 measured after overnight incubation by broth double-dilution method; how it was run: as §1
[6] = test system: Staphylococcus aureus; test: Antibacterial activity against methicillin-resistant Staphylococcus aureus C14 measured after overnight incubation by broth double-dilution method; how it was run: as §1
[7] = test system: Enterococcus faecium; test: Antibacterial activity against Enterococcus faecium BM4105-RF measured after overnight incubation by broth double-dilution method; how it was run: as §1
[8] = test system: Staphylococcus epidermidis; test: Antibacterial activity against Staphylococcus epidermidis ATCC 35984 measured after overnight incubation by broth double-dilution method; conditions: RP62A
How it was run: (§2)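 MIC by broth double-dilution in Mueller-Hinton medium. Re-testing at the time-kill inoculum used 1×10^6 CFU/mL.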

[9] = test system: Staphylococcus aureus; test: Antibacterial activity against methicillin-resistant Staphylococcus aureus ATCC 33591 measured after overnight incubation by broth double-dilution method; how it was run: as §1
[10] = test system: Staphylococcus aureus; test: Antibacterial activity against methicillin-resistant Staphylococcus aureus C16 measured after overnight incubation by broth double-dilution method; how it was run: as §1
[11] = test system: Staphylococcus aureus; test: Antibacterial activity against methicillin-sensitive Staphylococcus aureus ATCC 29213 measured after overnight incubation by broth double-dilution method; how it was run: as §1
[12] = test system: Staphylococcus aureus; test: Antibacterial activity against methicillin-resistant Staphylococcus aureus G12 measured after overnight incubation by broth double-dilution method; how it was run: as §1
[13] = test system: Staphylococcus aureus; test: Antibacterial activity against methicillin-resistant Staphylococcus aureus S22 measured after overnight incubation by broth double-dilution method; how it was run: as §1
[14] = test system: Staphylococcus aureus; test: Antibacterial activity against methicillin-resistant Staphylococcus aureus S14 measured after overnight incubation by broth double-dilution method; how it was run: as §1
[15] = test system: Staphylococcus aureus; test: Antibacterial activity against methicillin-resistant Staphylococcus aureus USA600 measured after overnight incubation by broth double-dilution method; how it was run: as §1
[16] = test system: Staphylococcus aureus; test: Antibiofilm activity against methicillin-sensitive Staphylococcus aureus ATCC 6538 assessed as reduction of biofilm at 62..5 ug/ml measured after 24 hrs by crystal violet staining based method relative to control; set-up: scale not given: the % may be the effect or the level left
[17] = test system: Staphylococcus aureus; test: Antibacterial activity against methicillin-sensitive Staphylococcus aureus ATCC 6538 measured after overnight incubation by broth double-dilution method; how it was run: as §1
[18] = test system: Mycolicibacterium smegmatis; test: Antibacterial activity against Mycobacterium smegmatis MC2-155 measured after overnight incubation by broth double-dilution method; conditions: str. MC2 155; how it was run: as §1
[19] = test system: Staphylococcus aureus; test: Antibacterial activity against methicillin-resistant Staphylococcus aureus NRS51 measured after overnight incubation by broth double-dilution method; how it was run: as §1
[20] = test system: Staphylococcus aureus; test: Antibacterial activity against methicillin-resistant Staphylococcus aureus USA300 measured after overnight incubation by broth double-dilution method; how it was run: as §1
[21] = test system: Staphylococcus aureus; test: Antibacterial activity against methicillin-resistant Staphylococcus aureus BRS3 measured after overnight incubation by broth double-dilution method; how it was run: as §1
[22] = test system: Staphylococcus aureus; test: Antibacterial activity against methicillin-resistant Staphylococcus aureus NRS4 measured after overnight incubation by broth double-dilution method; how it was run: as §1
[23] = test system: Enterococcus faecalis; test: Antibacterial activity against Enterococcus faecalis ATCC 29212 measured after overnight incubation by broth double-dilution method; how it was run: as §2
[24] = test system: Listeria monocytogenes; test: Antibacterial activity against Listeria monocytogenes ATCC 19115 measured after overnight incubation by broth double-dilution method; how it was run: as §2
[25] = test system: Staphylococcus aureus; test: Antibacterial activity against methicillin-resistant Staphylococcus aureus G1 measured after overnight incubation by broth double-dilution method; how it was run: as §1
[26] = test system: Staphylococcus aureus; test: Antibacterial activity against methicillin-resistant Staphylococcus aureus USA200 measured after overnight incubation by broth double-dilution method; how it was run: as §1
[27] = test system: Staphylococcus aureus; test: Antibacterial activity against methicillin-resistant Staphylococcus aureus USA100 measured after overnight incubation by broth double-dilution method; how it was run: as §1
[28] = test system: Staphylococcus aureus; test: Antibacterial activity against methicillin-sensitive Staphylococcus aureus ATCC 25923 measured after overnight incubation by broth double-dilution method; how it was run: as §1
[29] = test system: Staphylococcus aureus; test: Antibacterial activity against methicillin-resistant Staphylococcus aureus C7 measured after overnight incubation by broth double-dilution method; how it was run: as §1
[30] = test system: Staphylococcus aureus; test: Antibacterial activity against methicillin-resistant Staphylococcus aureus G14 measured after overnight incubation by broth double-dilution method; how it was run: as §1
[31] = test system: Staphylococcus aureus; test: Antibacterial activity against methicillin-resistant Staphylococcus aureus C19 measured after overnight incubation by broth double-dilution method; how it was run: as §1
[32] = test system: Staphylococcus aureus; test: Antibacterial activity against methicillin-resistant Staphylococcus aureus 1 measured after overnight incubation by broth double-dilution method; how it was run: as §1
[33] = test system: Staphylococcus aureus; test: Antibacterial activity against methicillin-resistant Staphylococcus aureus 2 measured after overnight incubation by broth double-dilution method; how it was run: as §1
[34] = test system: Staphylococcus aureus; test: Antibacterial activity against methicillin-resistant Staphylococcus aureus S24 measured after overnight incubation by broth double-dilution method; how it was run: as §1
[35] = test system: Enterococcus faecalis; test: Antibacterial activity against Enterococcus faecalis ATCC 49533 measured after overnight incubation by broth double-dilution method; how it was run: as §2
[36] = test system: Staphylococcus aureus; test: Antibacterial activity against methicillin-resistant Staphylococcus aureus C2 measured after overnight incubation by broth double-dilution method; how it was run: as §1

O=c1c2ccccc2sn1-c1ccc(F)cc1
MIC [1]: 2 µg/mL (≈ 8.15 µM) | MIC [2]: 3.9 µg/mL (≈ 15.9 µM) | MIC [3]: 3.9 µg/mL (≈ 15.9 µM) | MIC [4]: 2 µg/mL (≈ 8.15 µM) | MIC [5]: 3.9 µg/mL (≈ 15.9 µM) | MIC [6]: 3.9 µg/mL (≈ 15.9 µM) | MIC [7]: 31.3 µg/mL (≈ 128 µM) | MIC [8]: 2 µg/mL (≈ 8.15 µM) | MIC [9]: 1 µg/mL (≈ 4.08 µM) | MIC [10]: 3.9 µg/mL (≈ 15.9 µM) | MIC [11]: 3.9 µg/mL (≈ 15.9 µM) | MIC [12]: 2 µg/mL (≈ 8.15 µM) | MIC [13]: 2 µg/mL (≈ 8.15 µM) | MIC [14]: ≤ 0.25 µg/mL | MIC [15]: 2 µg/mL (≈ 8.15 µM) | Activity [16]: 10% | MIC [17]: 3.9 µg/mL (≈ 15.9 µM) | MIC [18]: 1 µg/mL (≈ 4.08 µM) | MIC [19]: 3.9 µg/mL (≈ 15.9 µM) | MIC [20]: 2 µg/mL (≈ 8.15 µM) | MIC [21]: 3.9 µg/mL (≈ 15.9 µM) | MIC [22]: 3.9 µg/mL (≈ 15.9 µM) | MIC [23]: 62.5 µg/mL (≈ 255 µM) | MIC [24]: 2 µg/mL (≈ 8.15 µM) | MIC [25]: 2 µg/mL (≈ 8.15 µM) | MIC [26]: 3.9 µg/mL (≈ 15.9 µM) | MIC [27]: 2 µg/mL (≈ 8.15 µM) | MIC [28]: 2 µg/mL (≈ 8.15 µM) | MIC [29]: 1 µg/mL (≈ 4.08 µM) | MIC [30]: 2 µg/mL (≈ 8.15 µM) | MIC [31]: 2 µg/mL (≈ 8.15 µM) | MIC [32]: 3.9 µg/mL (≈ 15.9 µM) | MIC [33]: 2 µg/mL (≈ 8.15 µM) | MIC [34]: 2 µg/mL (≈ 8.15 µM) | MIC [35]: > 125 µg/mL | MIC [36]: 3.9 µg/mL (≈ 15.9 µM)
